These results are taken from ChEMBL document CHEMBL1142304, “Synthesis and biological activity of phosphonate analogues and geometric isomers of the highly potent phosphoantigen (E)-1-hydroxy-2-methylbut-2-enyl 4-diphosphate” (J Med Chem, 2008).

Data set [1] can be described thus: Agonist activity at human Vgamma9Vdelta2 receptor expressed in T cells assessed as stimulation of TNFalpha release by ELISA. The note with it: T-cell. It counts as functional, cell-based. In general terms: ELISA stands for enzyme-linked immunosorbent assay.
A short description of data set [2]: Effect on proliferation of human T cell expressing Vgamma9Vdelta2 receptor in cynomolgus monkey co-treated with IL2 assessed as circulating T cells in blood at 2.5 mg/kg, iv. It counts as functional. Put shortly:
(§1)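 Cynomolgus monkeys were dosed i.v. in Ringer lactate, either as a 30 min infusion (50 mL) or as a bolus depending on the series, with IL-2 0.6 M IU s.c. daily for 5 days. Blood was sampled predose and on days 4, 5, 7, 11 and 14. Circulating γδ-cells were counted by flow cytometry (Vγ9/CD3/CD69 staining, counting beads).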

Data set [3] deals with T-cell. Briefly: Effect on proliferation of human T cell expressing Vgamma9Vdelta2 receptor in cynomolgus monkey co-treated with IL2 assessed as circulating T cells in blood at 5 mg/kg, iv. It counts as functional, organism-based. Also on record: dose 5 mg/kg. A digest of the protocol: (§2)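 Purpose-bred cynomolgus monkeys (7 male, 7 female, 1.8–3.5 kg) got an i.v. bolus in Ringer lactate, with IL-2 0.6 M IU s.c. daily for 5 days. Blood was taken predose and on days 4, 5, 7, 11 and 14. Whole-blood flow cytometry used anti-Vγ9, CD3 and CD69 staining, red-cell lysis and counting fluorospheres for absolute counts.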

A short description of data set [4]: Chemical stability assessed as degradation at 60 degC after 24 hrs. The note with it: read-out: Activity. It counts as physicochemical. Put shortly:
(§3)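 Pyrophosphate analogue tested as 0.3 mM solution and pyrophosphonate analogue as 0.5 mM solution under the stated temperature, 0.1 N HCl or H2O2 stress. Degradation was measured by ionic chromatography with conductometric detection and estimated as % of relative area.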

Data set [5] can be described thus: Chemical stability assessed as degradation at 25 degC after 7 days. Conditions: 168 h. It counts as physicochemical. Put shortly:
as §3

The nature of data set [6]: Chemical stability at 4 degC after 7 days. The note with it: 168 h. In kind it is physicochemical. Put shortly: as §3
Data set [7] concerns T-cell. Briefly: Effect on proliferation of human T cell expressing Vgamma9Vdelta2 receptor in cynomolgus monkey co-treated with IL2 assessed as circulating T cells in blood at 0.02 mg/kg, iv. Further details: dose 0.02 mg/kg. In kind it is functional, organism-based. Put shortly: as §1
Data set [8] relates to T-cell. The data set can be described thus: Effect on proliferation of human T cell expressing Vgamma9Vdelta2 receptor in cynomolgus monkey co-treated with IL2 assessed as circulating T cells in blood at 10 mg/kg, iv. It counts as functional, organism-based. Further details: dose 10 mg/kg. A digest of the protocol:
as §2

A short description of data set [9]: Drug level in iv dosed rat assessed as excreted compound in urine. Conditions: read-out: Drug uptake. It counts as ADME, organism-based.
Data set [10] is described as follows: Chemical stability assessed as degradation in 3% H2O2 at 60 degC after 2 hrs. In kind it is physicochemical. The note with it: read-out: Activity. Put shortly: as §3
The subject of a further data set is Rattus norvegicus. Briefly: Drug level in iv dosed rat assessed as recovered compound after 7 days. The note with it: in vivo, 168 h. In kind it is ADME, organism-based.

Active and inactive are the calls of the source. The rule behind the calls is not given here. Where only a bound is given, the exact number is not on record here.

One may read the EC50 as the concentration at which the effect is half-maximal.

In the case of `C/C(=C/CO)COP(=O)(O)OP(=O)(O)O`, the EC50 in data set [1] is greater than 100000 nM.
Take `C/C(=C/CO)CCP(=O)(O)O`: the EC50 in data set [1] was greater than 100000 nM.
On to `CC(O)(CBr)CCOP(=O)(O)OP(=O)(O)O` (configuration not stated) [BROMOHYDRIN PYROPHOSPHATE], for which the EC50 in data set [1] was found to be 23.9 nM.
On to `C/C(=C/CO)CCP(=O)(O)OP(=O)(O)O`, for which the EC50 in data set [1] is greater than 100000 nM.
Consider `C/C(=C/COP(=O)(O)OP(=O)(O)O)CO`, for which the EC50 in data set [1] was found to be 252 nM.
On to `C/C(=C\CO)COP(=O)(O)OP(=O)(O)O`, for which, in [1], the EC50 is 93.5 nM.
On to `C/C(=C\COP(=O)(O)OP(=O)(O)O)CO`, for which the Activity in data set [2] was 40%. For the same compound, the outcome in the data set on T-cell [3], in the data set with T-cell [7] and in the data set on T-cell [8] was Active. Further, the degraded at 24 h in data set [4] was found to be 14%. For the same compound, the degradation in data set [5] stood at 5%. In addition, in data set [6], the Stability entry was “Stable”. Further, in [9], the dose excreted worked out at 50%. Besides, in data set [10], the degraded at 2 h worked out at 4%. In addition, in the data set with Rattus norvegicus, the Drug uptake was 80%. Also, the EC50 in data set [1] came out at 0.39 nM.
